CTSL1 counter = Fasciola hepatica cathepsin L1 inhibitors, primary screen, counter-screen for PFM18AAP inhibitor project, biochemical, QFRET, fluorogenic peptide substrate. inhibition, % at 5.96 µM. hit rate 0.49% among 300,000. recombinant F. hepatica cathepsin L1, Z-Leu-Arg-MCA fluorescence;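 active means inhibition above the mean of all tested compounds plus 3 SD, set per screening campaign, cut at about 17% in these data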;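 further: 0% = plate median of test compound wells and 100% = 1 µM Z-Phe-Ala-diazomethylketone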
PP5 inh = PP5 phosphatase inhibitors, primary screen, biochemical, fluorescence; Serine/threonine-protein phosphatase 5 (Homo sapiens), P53041; purified PP5c, OMFP substrate fluorescence; inhibition, % at 6.7 µM; hit rate 0.18% among 320,000; AID 1987, 2009;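 active means inhibition above the campaign's mean inhibition across all tested compounds plus 3 SD, cut at about 9.5% in these data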;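 further: 0% = DMSO only and 100% = 100 µM cantharidin control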
Target sequence (P53041 whole entry, looked up): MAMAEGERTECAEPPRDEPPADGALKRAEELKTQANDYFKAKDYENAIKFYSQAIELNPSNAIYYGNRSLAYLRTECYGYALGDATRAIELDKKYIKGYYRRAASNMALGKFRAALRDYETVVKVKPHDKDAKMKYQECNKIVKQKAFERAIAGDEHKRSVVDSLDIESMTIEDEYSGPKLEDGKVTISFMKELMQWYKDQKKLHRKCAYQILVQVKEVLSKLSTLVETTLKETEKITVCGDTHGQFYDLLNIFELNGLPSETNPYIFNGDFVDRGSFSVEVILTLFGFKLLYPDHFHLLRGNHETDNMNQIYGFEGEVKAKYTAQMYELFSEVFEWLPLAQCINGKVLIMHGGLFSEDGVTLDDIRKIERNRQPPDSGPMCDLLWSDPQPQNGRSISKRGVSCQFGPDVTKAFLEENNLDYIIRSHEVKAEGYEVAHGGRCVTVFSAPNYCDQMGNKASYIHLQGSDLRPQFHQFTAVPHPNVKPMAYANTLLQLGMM
Cardio protect = cardioprotection against H2O2-induced cell death, primary screen, uHTS, H9c2 cells, ATPLite luminescence; hit rate 0.63% among 360,000; AID 588492, 2011; protection from H2O2 cell death, % at 20 µM; H9c2 cardiomyocytes, H2O2 injury protection, 2 h;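 active means compounds giving at least 50% protection of heart cells from peroxide-induced death in the single-dose screen, raw or plate-pattern-corrected value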;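 further: 0% = DMSO wells with peroxide and 100% = DMSO wells without peroxide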
p-CIP stab down = p/CIP-EGFP fusion destabilizers, primary screen, fluorescence, F442A cells | AID 1984, 2009 | decrease of EGFP signal, % at 10 µM | hit rate 0.01% among 290,000 | 16 h;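 active means EGFP signal decrease of at least 30% at 10 µM or well 3 SD below plate mean, unless failing retest; inactive means the rest, including hits failing retest or dose response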
GASC-1 inh = inhibitors of GASC-1 histone demethylase, primary screen, biochemical, fluorescence, DELFIA europium; Lysine-specific demethylase 4C (Homo sapiens), Q9H3R0; GST-JMJD2C(1-420) H3K9me3 demethylation; inhibition, % at 2.35 µM; hit rate 0.069% among 330,000; AID 2099, 2009;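 active means more than half of a compound's replicate wells show inhibition beyond 50%, single wells judged on their own value; inconclusive means some, but no more than half, of replicates pass 50% inhibition; inactive means no replicate passes 50% inhibition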;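 further: signal counts dimethyl H3K9 product captured on neutravidin plate; 0% = median of DMSO wells and 100% = 0.3 times that DMSO median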
T cruzi repl = inhibitors of intracellular T. cruzi growth, primary screen, luminescence, NIH3T3 host cells. hit rate 1.4% among 300,000. inhibition, % (no concentration beside the values). T. cruzi beta-gal in NIH3T3, 90 h;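 active means mean inhibition across valid replicates above about 55%, limit read from the data; inconclusive means mean below that limit but half or more replicates reach it; inactive means mean below it, under half of replicates reach it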;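 further: signal also drops with host cell toxicity which is not excluded here; 0% = plate median of DMSO wells and 100% = zero luminescence signal; higher percent means less beta-gal luminescence so fewer parasites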
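Assay system: NIH/3T3 fibroblasts plus reporter T. cruzi. Amount: NIH/3T3 cells, 5,000 per well. Buffer or medium: DMEM, 2% fetal bovine serum. Doses: compound pinned at 50 nL/well, DMSO. Schedule: ≥90 h infection period, 3 h prior cell attachment. Signal: luminescent β-galactosidase signal after 60 min lysis. Read-out: parasite load inhibition, %.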
* hit, by the source's call; i = inactive; ? = inconclusive; . = not tested or not shown; ! = not confirmed by another sample. Rows were chosen to be rich in hits. Some 2.4% of all compounds tested hit in one or more screens of this group.

SMILES	CTSL1 counter	PP5 inh	Cardio protect	p-CIP stab down	GASC-1 inh	T cruzi repl
CC1=C(C(=O)c2ccccc2)C(c2cn(-c3ccccc3)nc2-c2ccc(Cl)cc2)NC(=S)N1 (configuration not stated)	0	1	-3	-1	6	60*
Cc1nn(-c2ccccc2)c(C)c1NC(=O)COC(=O)/C=C/c1ccccc1	3	-1	11	.	1	-18
N/C(=N\NS(=O)(=O)c1ccccc1)c1ccccn1	-1	4	51*	.	-3	-11
COc1ccc(CC(=O)Nc2ncc([N+](=O)[O-])s2)cc1OC	4	1	0	-5	5	63*
O=C(CNC(=O)N1CC(=O)Nc2ccccc21)Nc1cccc(F)c1	-2	1	3	-2	-5	5
COc1ccc(-c2nc3c(c(=O)[nH]c(=O)n3Cc3ccccc3)n2Cc2ccccc2)cc1	2	1	-7	-9	-5	61*
COc1ccc(OC)c(/C=C/C(=O)c2ccc3c(c2)OCCO3)c1	4	3	-17	-2	6	-12
CCOC(=O)c1oc2ccccc2c1NC(=O)CCl	33*	-3	-6	-1	-7	?
CC(=O)c1cccc(OCC(=O)c2cc(C)n(-c3cc(C)on3)c2C)c1	-1	3	-34	-7	5	7
CCn1c(=O)c2sccc2n(Cc2cc(C(=O)OC)ccc2OC)c1=O	-1	1	9	-9	8	13
COc1ccc(C(=O)/C=C/C(=O)N(CC(=O)NC2CCCCC2)Cc2ccccc2OC)c(O)c1	.	.	-26	-1	7	89*
COC(=O)c1ccc(NC(=O)c2cn(-c3ccccc3)nc2-c2ccncc2)cc1	3	4	11	-16	-10	56*
O=C(NNC(=S)NC(=O)c1ccccc1Cl)c1cccc([N+](=O)[O-])c1	2	0	22	-1	12	-3
O=C(CCc1ccc(O)c(O)c1)N/N=C/c1ccc2c(c1)OCO2	2	0	87*	-6	-13	-5
CCN(CC)S(=O)(=O)c1ccc2nnn(OCC(=O)Nc3cccc(C#N)c3)c2c1	81*	2	-2	-6	4	11
Cc1ccc(Nc2nc(N)nc(CCl)n2)c(C)c1	4	-2	7	-11	2	57*
CCCn1c(C(O)c2cc(OC)c(OC)c(OC)c2)nc2ccccc21 (configuration not stated)	0	2	0	3	8	-6
NS(=O)(=O)c1cccc(NC(=O)CSc2nnc(NC3CC3)s2)c1	.	.	2	.	.	.
COCc1c(C(C)C)nc(C(C)C)c(/C=C/[C@@H](O)C[C@@H](O)CC(=O)O)c1-c1ccc(F)cc1	3	-1	.	.	2	65*
Cc1cc2oc(=O)cc(CNc3ccccc3F)c2cc1O	4	2	-4	-9	5	59*
COc1ccccc1-c1cc(NC(C)=O)c2ncc(-c3cccc(C(C)=O)c3)n2c1	.	.	52*	.	.	.
CC(C)C[C@H](NC(=O)N1CCN(c2ccccc2)CC1)C(=O)O	0	0	0	-12	-2	-11
CN1CCN(c2ccc(S(=O)(=O)N3CCOCC3)cc2NC(=O)Cc2ccccc2F)CC1	.	1	1	.	-8	.
CCOc1ccc2c(c1)C(=NNC(=O)c1ccncc1)c1cc(OCC)ccc1-2	1	2	42	-5	9	60*
O=c1[nH]c(Nc2ccc(F)cc2)cc2ccccc12	58*	5	8	3	25	-14
SMILES	CTSL1 counter	PP5 inh	Cardio protect	p-CIP stab down	GASC-1 inh	T cruzi repl
COC(=O)[C@@]1(C)[C@H]2C(=O)N(C)C(=O)[C@H]2[C@H]2CN=C(SCc3ccc(Cl)cc3)N21	.	.	1	.	.	.
COc1ccc(O)c(C(=O)c2cc(C(=O)NCCc3ccccc3)c(=O)n(CCc3ccccc3)c2)c1	1	2	16	-19	24	53
CC1(C)CC(=O)C2=C(C1)NC(Nc1nc3ccccc3o1)=NC2c1ccccn1 (configuration not stated)	5	0	-1	0	i	12
CCOCCCn1c(=N)c(C(=O)NCc2ccc3c(c2)OCO3)cc2c(=O)n3ccccc3nc21	.	.	.	-5	23	60*
COC(=O)c1cc(NC(=O)Nc2cc(OC)ccc2OC)cc(C(=O)OC)c1	0	0	54*	6	2	24
CCOC(=O)C1CCN(C(=O)COC(=O)CSc2ccccc2C)CC1	.	.	0	.	.	.
Cc1ccc(OCCn2cnc3cc([N+](=O)[O-])ccc3c2=O)cc1	-2	0	0	-30	-7	72*
N=c1c(-c2nc3ccccc3[nH]2)cc(C(=O)c2ccco2)nn1-c1ccccc1	10	2	-2	1	13	12
Cc1ccc(-c2[nH]ncc2CN2CCN(C(=O)c3cccs3)CC2)cc1C	1	3	3	3	-7	30
CCn1cc(C(=O)NCCc2ccccc2)c(=O)c2cc(S(=O)(=O)N3CCCC3)ccc21	17*	4	-10	13	8	38
Cc1ccc2cc3c(NC(=O)c4cccnc4)nn(C)c3nc2c1	4	4	59*	3	-1	2
CC(C)C(=O)NNC(=O)CSc1ncnc2c1cnn2-c1ccccc1Cl	44*	-3	-1	-6	-14	-30
CC(C)(C)c1cc(C(=O)N/N=C/c2ccccc2O)n(-c2ccccc2)n1	0	0	51*	-8	7	31
Cc1c(C#N)c(NC(=O)CCl)n(Cc2ccc(F)cc2)c1C	12	1	-9	-6	0	15
Cc1ccc(N(C(=O)Cn2nnc3ccccc32)C(C(=O)NC2CCCCC2)c2cn(C)nc2C)cc1 (configuration not stated)	4	1	1	-12	-12	11
CCCc1nc2ccccc2c(C(=O)OCC(=O)N2CCc3ccccc32)c1CC	-7	4	16	-11	0	58*
CN1c2ccc([N+](=O)[O-])cc2N(C)C1(C)c1ccccc1 (configuration not stated)	.	.	-13	-4	8	57*
CCCCCCCCCC1(CC(=O)OCC)SCCN1C(N)=O (configuration not stated)	.	.	-11	.	.	.
CCN(CC(=O)Nc1c(F)cccc1F)C(=O)c1cccc(S(=O)(=O)N2CCCc3ccccc32)c1	.	.	-6	.	.	.
